Reference: ChEMBL document CHEMBL2176895, “Bacterial reduction as means for colonic drug delivery: can other chemical groups provide an alternative to the azo bond?” (J Med Chem, 2012)

Test: Drug metabolism in Sprague-Dawley rat cecal contents assessed as colonic bacteria-mediated rate for final reduction product formation relative to sulfasalazine reduction rate
Assay type: ADME
Conditions: not given; call rule not given here
How it was run: (§1)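 The reduction was followed by reversed-phase HPLC with photodiode-array detection on a C18 column at 30 °C and 1 mL/min. Elution used a gradient of methanol against 50 mM potassium phosphate buffer, pH 6.8, containing 0.1% tetrabutylammonium hydroxide.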

SMILES	Ratio
O=C(O)c1cc([N+](=O)[O-])ccc1O	0.45
O=C(O)c1cccc([N+](=O)[O-])c1	0.759
O=C(O)c1cc(C(=O)O)cc([N+](=O)[O-])c1	0.128
O=C(O)c1ccc([N+](=O)[O-])cc1C(=O)O	0.113
CN(C)c1ccc([N+](=O)[O-])cc1C(=O)O	0.724
Cc1ccc([N+](=O)[O-])cc1C(=O)O	0.603
O=C(O)c1cc([N+](=O)[O-])cc(C(F)(F)F)c1	1.222
O=C(O)c1cc([N+](=O)[O-])ccc1Cl	1.013

Test: Drug metabolism in Sprague-Dawley rat cecal contents assessed as accumulation of colonic bacteria-mediated final reduction product level at 2 mM
Assay type: ADME
Conditions: 2000 µM
How it was run: as §1

SMILES	Drug metabolism
O=C(O)c1cc([N+](=O)[O-])ccc1O	Active
O=C(O)c1cc(/N=N/c2ccc(O)c(C(=O)O)c2)ccc1O [OLSALAZINE]	Active
O=C(O)c1cc(SSc2ccc(O)c(C(=O)O)c2)ccc1O	Active
